For eight compounds, pD2 and IA results are on record in ChEMBL document CHEMBL1134611, “Agonist activity at the kinin B1 receptor: structural requirements of the central tetrapeptide” (J Med Chem, 2001).

Activity calls are given as the source filed them. The rule behind the calls is not given here. Numbered stars: 1 amine (or outer) side, 2 acyl side, 3 side chain; on linkers, the order of the positions; unused ones are H or OH. Square brackets hold non-standard residues; d marks the D form. Peptide text beside a SMILES is read from it. X2 = O=C(C1(N[*:1])CCCCCCCCCCC1)[*:2]; X1 = O=C(C1(N[*:1])CCCCCCCC1)[*:2]; 12Ado = NCCCCCCCCCCCC(=O)O; Ac8c = NC1(C(=O)O)CCCCCCC1; Ac7c = NC1(C(=O)O)CCCCCC1; Ac6c = NC1(C(=O)O)CCCCC1

Test [1] concerns the target T1, B1 bradykinin receptor (Rattus norvegicus) (UniProt P97583).
T1 sequence (whole entry): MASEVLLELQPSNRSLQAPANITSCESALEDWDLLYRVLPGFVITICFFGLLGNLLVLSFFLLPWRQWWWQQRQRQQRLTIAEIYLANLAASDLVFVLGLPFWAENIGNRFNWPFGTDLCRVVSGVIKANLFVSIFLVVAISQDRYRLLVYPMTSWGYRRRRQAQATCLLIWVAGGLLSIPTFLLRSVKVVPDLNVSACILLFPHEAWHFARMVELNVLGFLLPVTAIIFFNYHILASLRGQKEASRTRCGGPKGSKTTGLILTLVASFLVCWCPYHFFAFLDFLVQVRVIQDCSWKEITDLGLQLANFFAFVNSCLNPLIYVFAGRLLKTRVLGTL
Kind of test: Agonistic activity against Bradykinin receptor B1 of rat ileum longitudinal smooth muscle. It counts as functional, tissue-based. The procedure, abridged:
(§1)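 Rat ileum longitudinal muscle-myenteric plexus strips in oxygenated (95% O2, 5% CO2) Krebs' solution with indomethacin and guanethidine (3 µM each), chlorpheniramine and atropine (1 µM each). Cumulative concentration-response curves of contraction, run with thiorphan, bestatin and captopril (1 µM each). pD2 = -log molar agonist concentration giving 50% of maximal effect; mean ± SEM, 4-10 experiments.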

The target in test [2] is T1, B1 bradykinin receptor (Rattus norvegicus). Kind of test: Agonistic activity against Bradykinin receptor B1 of rat ileum longitudinal smooth muscle; Inactive. The format is functional, tissue-based. Summed up:
as §1

`NCCCC[C@H](N)C(=O)N[C@@H](CCCN=C(N)N)C(=O)NCC(=O)NC1(C(=O)NCC(=O)N[C@@H](CO)C(=O)N2CCC[C@H]2C(=O)N[C@@H](Cc2ccccc2)C(=O)O)CCCCC1` (H-KRG[Ac6c]GSPF-OH) gave a pD2 in test [1] of 5.1.

The compound `NCCCC[C@H](N)C(=O)N[C@@H](CCCN=C(N)N)C(=O)NCC(=O)NC1(C(=O)NCC(=O)N[C@@H](CO)C(=O)N2CCC[C@H]2C(=O)N[C@@H](Cc2ccccc2)C(=O)O)CCCCCC1` (H-KRG[Ac7c]GSPF-OH) yielded a pD2 in test [1] of 5.4.

Take `NCCCC[C@H](N)C(=O)N[C@@H](CCCN=C(N)N)C(=O)NCC(=O)NC1(C(=O)NCC(=O)N[C@@H](CO)C(=O)N2CCC[C@H]2C(=O)N[C@@H](Cc2ccccc2)C(=O)O)CCCCCCC1` (H-KRG[Ac8c]GSPF-OH): the pD2 in test [1] worked out at 5.7.

`NCCCC[C@H](N)C(=O)N[C@@H](CCCN=C(N)N)C(=O)NCC(=O)NC1(C(=O)NCC(=O)N[C@@H](CO)C(=O)N2CCC[C@H]2C(=O)N[C@@H](Cc2ccccc2)C(=O)O)CCCCCCCC1` (H-KRG[X1]GSPF-OH): the pD2 in test [1] worked out at 5.4.

`NCCCC[C@H](N)C(=O)N[C@@H](CCCN=C(N)N)C(=O)NCC(=O)NC1(C(=O)NCC(=O)N[C@@H](CO)C(=O)N2CCC[C@H]2C(=O)N[C@@H](Cc2ccccc2)C(=O)O)CCCCCCCCCCC1` (H-KRG[X2]GSPF-OH) returned a pD2 in test [1] of 5.5.

Compound `NCCCC[C@H](N)C(=O)N[C@@H](CCCN=C(N)N)C(=O)NCCCCCCCCCCCC(=O)N[C@@H](CO)C(=O)N1CCC[C@H]1C(=O)N[C@@H](Cc1ccccc1)C(=O)O` (H-KR[12Ado]SPF-OH) registered a pD2 in test [1] of 6.

As for `NCCCC[C@H](N)C(=O)N[C@@H](CCCN=C(N)N)C(=O)NC1(C(=O)N[C@@H](CO)C(=O)N2CCC[C@H]2C(=O)N[C@@H](Cc2ccccc2)C(=O)O)CCCCCC1` (H-KR[Ac7c]SPF-OH), the IA entry in test [2] is “inactive”.

For H-KRGGGSPF-OH, the IA result in test [2] was “inactive”.
